A value given as a limit tells only on which side of the number the result lay.

The target of data set [1] is T1, CYP1A2 (Homo sapiens, UniProt P05177).
T1 sequence (P05177 whole entry): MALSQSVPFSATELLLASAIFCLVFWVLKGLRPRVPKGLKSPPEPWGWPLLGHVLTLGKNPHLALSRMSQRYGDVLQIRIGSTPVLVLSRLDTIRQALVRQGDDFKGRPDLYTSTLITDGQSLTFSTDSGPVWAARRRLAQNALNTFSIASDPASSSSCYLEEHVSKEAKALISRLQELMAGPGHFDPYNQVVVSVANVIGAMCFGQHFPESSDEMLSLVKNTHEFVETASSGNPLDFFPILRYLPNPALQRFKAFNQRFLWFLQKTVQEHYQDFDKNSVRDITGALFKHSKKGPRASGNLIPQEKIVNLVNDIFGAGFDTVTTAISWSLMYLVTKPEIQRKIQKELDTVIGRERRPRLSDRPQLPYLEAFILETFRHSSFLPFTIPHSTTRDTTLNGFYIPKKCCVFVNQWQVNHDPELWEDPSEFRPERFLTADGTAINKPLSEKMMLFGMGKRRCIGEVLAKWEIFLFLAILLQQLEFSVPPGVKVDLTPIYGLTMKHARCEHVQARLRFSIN
As to the kind of experiment: Inhibition of CYP1A2 (unknown origin) at 10 uM by UPLC-MS analysis relative to control. The class given is ADME. The method in brief:
(§1)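 Human liver microsomes, using a substrate-specific metabolite approach. Test compound at 1 and 10 μM. Reference inhibitors: furafylline (1A2), sulfaphenazole (2C9), quinidine (2D6), ketoconazole (3A4). Specific metabolites quantified by UPLC-MS. Percent inhibition relative to incubation without inhibitor.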

Data set [2] concerns Plasmodium falciparum. The data set is described as follows: Antimalarial activity against Plasmodium falciparum Dd2 DDD498 mutant harbouring Pf-cytB assessed as inhibition of parasite growth incubated for […] by [3H]hypoxanthine incorporation assay based liquid scintillation counting method. The class given is functional, organism-based. Put shortly:
(§2)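 Genetically engineered P. falciparum lines carried mutations introduced into the Dd2 wild-type strain, which was tested alongside them. Growth inhibition was read by [3H]hypoxanthine incorporation over 72 h. IC50 is the mean of two independent biological replicates. Chloroquine and artesunate served as controls.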

For data set [3], the system named is Plasmodium falciparum. As to the kind of experiment: Antimalarial activity against wild type Plasmodium falciparum Dd2 assessed as inhibition of parasite growth incubated for […] by [3H]hypoxanthine incorporation assay based liquid scintillation counting method. The class given is functional, organism-based. Put shortly: as §2
For data set [4], the system named is Plasmodium falciparum. As to the kind of experiment: Antimalarial activity against Plasmodium falciparum 3D70087/N9 infected in humanized NODscidlL2Rgamma null mouse model assessed as reduction in parasitemia at 100 mg/kg, po for 4 consecutive days measured after 7 days of post infection relative to control. Format: functional. As to conditions: 3D70087/N9, po, 96 h, time 4 day. The method in brief: (§3)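 P. falciparum humanized SCID mouse model. Monosodium tetrahydrate salt given orally at 50 or 100 mg/kg on 4 consecutive days, n = 2 mice per group. Parasitemia read at day 7 post infection versus untreated controls.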

Data set [5] relates to Plasmodium falciparum. The data set is described as follows: Antimalarial activity against Plasmodium falciparum Dd2 MMV048 mutant harbouring Pf-pi4k assessed as inhibition of parasite growth incubated for […] by [3H]hypoxanthine incorporation assay based liquid scintillation counting method. Format: functional, organism-based. Put shortly: as §2
In data set [6] the target is CYP3A4 (Homo sapiens, UniProt P08684). As to the kind of experiment: Inhibition of CYP3A4 (unknown origin) at 10 uM by UPLC-MS analysis relative to control. Format: ADME. The method in brief:
as §1

The nature of data set [7]: Intrinsic clearance in rat hepatocytes measured per 10^6 cells at 0.25 uM by LC-MS analysis. As to conditions: read-out: CLH. Format: ADME, cell-based, Hepatocyte. Put shortly:
(§4)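 Compound at 0.25 μM incubated with cryopreserved human or rat hepatocytes (1×10^6 cells/mL) in Krebs–Henseleit buffer at 37 °C. Quenched with acetonitrile containing diazepam. LC-MS quantitation. CLint from the first-order degradation rate constant.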

In data set [8] the test system is Plasmodium falciparum. As to the kind of experiment: Antimalarial activity against Plasmodium falciparum Cam3.1 harbouring Pf-crt, Pf-mdrl,Pf-dhfr, Pf-dhps, pf-kelch13 mutated loci assessed as inhibition of parasite growth incubated for […] by [3H]hypoxanthine incorporation assay based liquid scintillation counting method. The class given is functional, organism-based. The method in brief: (§5)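 Drug-resistant laboratory P. falciparum strains were compared against the sensitive strain NF54. Growth inhibition was read by a modified [3H]hypoxanthine incorporation assay over 72 h. IC50 is the mean of two independent biological replicates. Chloroquine and artesunate served as controls.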

Data set [9] relates to Plasmodium falciparum. As to the kind of experiment: Antimalarial activity against Plasmodium falciparum 3D70087/N9 infected in humanized NODscidlL2Rgamma null mouse model assessed as reduction in parasitemia at 50 mg/kg, po for 4 consecutive days measured after 7 days of post infection relative to control. The class given is functional. As to conditions: 3D70087/N9, po, 96 h, time 4 day. Put shortly:
as §3

Data set [10] in a line: Intrinsic clearance in human hepatocytes measured per 10^6 cells at 0.25 uM by LC-MS analysis. The class given is ADME, cell-based, Hepatocyte. As to conditions: read-out: CLH. The method in brief: as §4
For data set [11], the system named is Hepatocyte. As to the kind of experiment: Cytotoxicity against human hepatocyte measured after 96 hrs. Format: cell-based. The conditions noted are these: hepatocytes.
Data set [12] relates to Plasmodium falciparum. The data set is described as follows: Antiplasmodial activity against Plasmodium falciparum 3D7 infected in human erythrocyte assessed as intraerythrocytic growth inhibition incubated for 72 hrs by DAPI-staining based imaging analysis. As to conditions: 3D7, 72 h. Format: functional, organism-based. The method in brief:
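P. falciparum 3D7 cultured in RPMI1640 with hypoxanthine, HEPES, 2.5 mg/mL AlbuMAX II and 5% human serum. Sorbitol-synchronized rings exposed 72 h at 37 °C under 5% CO2/5% O2, then DAPI-stained with saponin/Triton X-100 for 8 h in the dark. High-content imaging with spot detection. Duplicate points. Reference antimalarials run in each assay.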

Data set [13] in a line: Kinetic solubility of the compound in pH 6.5 phosphate buffer by nephelometry. Format: physicochemical. The conditions noted are these: read-out: Kinetic_solubility. The method in brief: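 DMSO stock spiked into pH 6.5 phosphate buffer (1% DMSO final). After 30 min, solubility range estimated by nephelometry.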
Data set [14] in a line: Cytotoxicity against human HEK293 cells assessed as cell viability incubated for 72 hrs by Alamar blue assay. The class given is cell-based. Put shortly:
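HEK293 cells handled with the same incubation, compound addition and timing as the 72 h parasite assay. Alamar Blue, diluted in growth medium, was incubated 4 h at 37 °C/5% CO2, then 20 h at room temperature before plate read.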
(In general: Resazurin is reduced to fluorescent resorufin, in cell work by metabolically active cells.)

Data set [15] concerns Plasmodium falciparum. The data set is described as follows: Antimalarial activity against Plasmodium falciparum Dd2 ELQ-300 mutant harbouring Pf-cytB assessed as inhibition of parasite growth incubated for […] by [3H]hypoxanthine incorporation assay based liquid scintillation counting method. Format: functional, organism-based. The method in brief: as §2
Data set [16] has as its target CYP2D6 (Homo sapiens, UniProt P10635). As to the kind of experiment: Inhibition of CYP2D6 (unknown origin) at 10 uM by UPLC-MS analysis relative to control. The class given is ADME. The method in brief:
as §1

The test system of data set [17] is Plasmodium falciparum. The data set is described as follows: Antiplasmodial activity against liver stage Plasmodium falciparum NF54 sporozoites infected in human hepatocytes assessed as maximal parasite killing measured after 96 hrs by schizont assay relative to control. Format: functional.
Data set [18] addresses CYP2C9 (Homo sapiens, UniProt P11712). The data set is described as follows: Inhibition of CYP2C9 (unknown origin) at 10 uM by UPLC-MS analysis relative to control. Format: ADME. Put shortly: as §1
The target in data set [19] is Voltage-gated inwardly rectifying potassium channel KCNH2 (Homo sapiens, UniProt Q12809). The data set is described as follows: Inhibition of human ERG by QPatch automated patch clamp system. The method in brief: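 hERG current recorded on a QPatch automated patch clamp at four concentrations in 0.5-log steps.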
A general note: In patch-clamp work, channel activity is measured electrically.

Data set [20] deals with Plasmodium falciparum. The data set is described as follows: Antimalarial activity against Plasmodium falciparum 7G8 harbouring Pf-crt, Pf-mdrl,Pf-dhfr, Pf-dhps mutated loci assessed as inhibition of parasite growth incubated for […] by [3H]hypoxanthine incorporation assay based liquid scintillation counting method. Format: functional, organism-based. Put shortly: as §5

Data set [21] has as its system Plasmodium falciparum. As to the kind of experiment: Antimalarial activity against Plasmodium falciparum K1 harbouring Pf-crt, Pf-mdrl,Pf-dhfr, Pf-dhps mutated loci assessed as inhibition of parasite growth incubated for […] by [3H]hypoxanthine incorporation assay based liquid scintillation counting method. Format: functional, organism-based. The method in brief: as §5

Sequence of CYP3A4 (P08684 whole entry): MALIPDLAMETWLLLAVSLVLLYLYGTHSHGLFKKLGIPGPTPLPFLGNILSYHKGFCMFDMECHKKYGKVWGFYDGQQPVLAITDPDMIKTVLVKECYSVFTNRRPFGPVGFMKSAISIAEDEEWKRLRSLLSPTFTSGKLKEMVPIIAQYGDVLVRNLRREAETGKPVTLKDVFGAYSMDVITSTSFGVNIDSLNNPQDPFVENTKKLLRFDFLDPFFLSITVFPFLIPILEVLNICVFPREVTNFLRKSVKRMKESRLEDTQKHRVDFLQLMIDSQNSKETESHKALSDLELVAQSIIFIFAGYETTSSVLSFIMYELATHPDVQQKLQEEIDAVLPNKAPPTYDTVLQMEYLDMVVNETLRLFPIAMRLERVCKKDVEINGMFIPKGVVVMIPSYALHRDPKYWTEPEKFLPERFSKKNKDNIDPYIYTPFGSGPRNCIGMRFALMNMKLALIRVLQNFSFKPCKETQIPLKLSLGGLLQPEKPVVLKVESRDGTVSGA
Sequence of CYP2D6 (P10635 whole entry): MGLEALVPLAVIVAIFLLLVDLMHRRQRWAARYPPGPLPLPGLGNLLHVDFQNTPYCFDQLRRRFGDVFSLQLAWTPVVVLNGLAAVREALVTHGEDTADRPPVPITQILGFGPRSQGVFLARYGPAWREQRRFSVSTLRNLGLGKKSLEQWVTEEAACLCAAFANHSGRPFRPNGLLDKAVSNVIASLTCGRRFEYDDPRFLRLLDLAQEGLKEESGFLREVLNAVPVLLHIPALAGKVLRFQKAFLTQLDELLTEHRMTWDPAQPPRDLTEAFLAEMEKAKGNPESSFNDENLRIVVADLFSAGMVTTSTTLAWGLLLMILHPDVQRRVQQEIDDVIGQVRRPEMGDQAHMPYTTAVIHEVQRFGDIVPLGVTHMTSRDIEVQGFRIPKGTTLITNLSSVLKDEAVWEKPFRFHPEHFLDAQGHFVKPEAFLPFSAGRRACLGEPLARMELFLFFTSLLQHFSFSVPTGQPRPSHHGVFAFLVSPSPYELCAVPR
Sequence of CYP2C9 (P11712 whole entry): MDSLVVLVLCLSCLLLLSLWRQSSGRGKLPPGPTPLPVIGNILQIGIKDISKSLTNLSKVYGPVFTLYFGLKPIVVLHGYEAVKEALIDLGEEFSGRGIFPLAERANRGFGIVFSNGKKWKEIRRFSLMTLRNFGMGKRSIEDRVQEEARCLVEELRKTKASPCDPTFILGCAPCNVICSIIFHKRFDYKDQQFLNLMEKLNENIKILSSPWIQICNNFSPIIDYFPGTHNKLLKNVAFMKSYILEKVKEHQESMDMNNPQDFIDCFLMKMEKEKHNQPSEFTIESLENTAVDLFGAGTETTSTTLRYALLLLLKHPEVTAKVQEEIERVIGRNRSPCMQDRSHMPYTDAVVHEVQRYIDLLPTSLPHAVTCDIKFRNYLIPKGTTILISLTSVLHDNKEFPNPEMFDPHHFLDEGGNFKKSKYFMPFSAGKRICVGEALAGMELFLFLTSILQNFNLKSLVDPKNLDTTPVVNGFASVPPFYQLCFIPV
Sequence of Voltage-gated inwardly rectifying potassium channel KCNH2 (Q12809 whole entry): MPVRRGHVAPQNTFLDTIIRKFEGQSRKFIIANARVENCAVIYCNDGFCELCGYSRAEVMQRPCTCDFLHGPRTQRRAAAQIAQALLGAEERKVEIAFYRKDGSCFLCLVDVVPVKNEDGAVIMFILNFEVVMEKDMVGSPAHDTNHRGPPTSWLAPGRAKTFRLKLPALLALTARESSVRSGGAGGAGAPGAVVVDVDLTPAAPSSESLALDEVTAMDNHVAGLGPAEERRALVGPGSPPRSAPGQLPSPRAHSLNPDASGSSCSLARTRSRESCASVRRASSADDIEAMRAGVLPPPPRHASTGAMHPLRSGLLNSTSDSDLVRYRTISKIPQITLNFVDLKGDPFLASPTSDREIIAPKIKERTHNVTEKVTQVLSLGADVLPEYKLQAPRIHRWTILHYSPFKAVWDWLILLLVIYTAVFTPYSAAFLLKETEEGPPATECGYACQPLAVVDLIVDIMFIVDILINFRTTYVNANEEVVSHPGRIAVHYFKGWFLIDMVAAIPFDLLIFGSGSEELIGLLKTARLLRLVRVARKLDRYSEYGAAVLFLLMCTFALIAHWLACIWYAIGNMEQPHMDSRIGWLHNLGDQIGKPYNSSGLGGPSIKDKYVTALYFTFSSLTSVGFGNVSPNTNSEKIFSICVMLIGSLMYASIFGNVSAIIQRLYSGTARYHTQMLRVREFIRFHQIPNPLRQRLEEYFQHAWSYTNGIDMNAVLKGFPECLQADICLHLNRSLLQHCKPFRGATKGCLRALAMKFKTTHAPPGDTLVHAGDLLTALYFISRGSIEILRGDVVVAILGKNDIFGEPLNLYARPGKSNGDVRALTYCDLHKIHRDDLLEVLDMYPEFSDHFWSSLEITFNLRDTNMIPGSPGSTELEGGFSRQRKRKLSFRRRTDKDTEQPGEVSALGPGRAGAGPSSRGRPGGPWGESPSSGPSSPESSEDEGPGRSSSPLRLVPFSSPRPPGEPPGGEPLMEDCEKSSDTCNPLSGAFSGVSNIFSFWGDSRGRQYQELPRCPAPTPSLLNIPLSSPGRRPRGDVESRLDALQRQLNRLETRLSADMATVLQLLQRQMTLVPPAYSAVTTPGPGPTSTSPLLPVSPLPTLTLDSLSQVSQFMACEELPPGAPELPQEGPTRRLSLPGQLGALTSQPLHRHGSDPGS

With `CCc1cccc(CNC(=O)c2nc3cccc(COCc4ccc(C(=O)O)cc4)c3c(=O)[nH]2)c1`, the inhibition (in general, how much of the control response was suppressed) at 10 µM in data set [1] was less than 10%; in data set [6] it was less than 10%; in data set [16], less than 10%; in data set [18], 55%. The half-maximal inhibitory concentration (IC50) (usually the concentration that gives 50% inhibition) in [2] stood at 19 nM; in data set [3] it was 33 nM; in [5], 27 nM; in data set [8], 31 nM; in [12], 25 nM; in data set [15], 20 nM. Further, the IC50 in data set [19] is more than 30000 nM; in [20], 16 nM; in data set [21], 31 nM. Moreover, in [4], the inhibition in vivo (as a rule, the percentage by which the read-out fell short of the control) at 100 mg/kg came out at 89%. The figures for the hepatocyte CLint at 0.25 µM in data set [7] and in data set [10] were 6 µL/min/1e6 cells and 15 µL/min/1e6 cells, respectively. Further, the inhibition in vivo at 50 mg/kg in [9] was 65%. For the same compound, the Activity entry in data set [11] is “Non-Toxic”. Further, the solubility kinetic in data set [13] was less than 1.6 µg/mL. In addition, in data set [14], the CC50 (usually the concentration that lowers cell viability or growth by half) at 72 h was more than 40000 nM. In addition, in data set [17], the maximal response (Emax) (as a rule, the greatest response seen or fitted, relative to the assay's reference) stood at 50%.

The values above are taken from ChEMBL document CHEMBL4828745, “Discovery and Structure-Activity Relationships of Quinazolinone-2-carboxamide Derivatives as Novel Orally Efficacious Antimalarials” (J Med Chem, 2021).
